# Where “and” joins values, the source holds several entries; their conditions need not be identical. Equal entries are not always repeated. Where two headings read alike, the source gives them in different places.
# Assays:
# advanced solid tumors [1] = experiment: Phase 1 trial of adavosertib: tumor response by RECIST 1.1
# PKMYT1 = conditions: cited from earlier work
# [2] = human, in vivo
# Wee1 kinase [3] = experiment: Nuclear pY15-Cdk1/2 in paired tumor biopsies; assay type: in vivo, patients
# How it was run: (§1)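 Expansion-cohort patients got 300 mg once daily on days 1-5 and 8-12 of 21-day cycles, with prophylactic anti-emetics. Paired 18-gauge core needle tumor biopsies were taken on C1D1 and C1D8 before the daily dose, after the 72-h dosing pause on days 6-7. Nuclear marker levels were assessed. pY15-Cdk, γH2AX and pNbs1 were reported as percent nuclear area positive. Patients were grouped by baseline pY15-Cdk.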
# Wee1 kinase [4] = conditions: cited from earlier work
# advanced solid tumors [5] = conditions: cited from earlier work
# phospho-Cdk1 = conditions: chemotherapy combinations, cited from earlier work
# [6] = twice daily x 5 doses for 2 weeks, in 3-week cycles; cited from earlier work
# [7] = Plasma pharmacokinetics of adavosertib; conditions: human, oral, 300 mg
# [8] = system: pHH3, γH2AX, RAD51, pNbs1; experiment: DNA damage response and mitosis markers in paired tumor biopsies; assay type: in vivo, patients
# How it was run: as §1
# [9] = system: recurrent uterine serous carcinoma; conditions: adavosertib monotherapy; cited from earlier work
smiles,measurement,setting,value
C=CCn1c(=O)c2cnc(Nc3ccc(N4CCN(C)CC4)cc3)nc2n1-c1cccc(C(C)(C)O)n1 [adavosertib],"Median number of treatment cycles, patients with SD","advanced solid tumors [1]; 20 patients, range 2-26",4 cycles
same,Patients with SD receiving ≥ 11 cycles of treatment,advanced solid tumors [1]; of 20 patients with SD,5 patients
same,Patients with best response of SD for ≥ 9 months,advanced solid tumors [1]; once-daily adavosertib,5 patients
same,Overall response rate,"advanced solid tumors [1]; once-daily adavosertib, 42 enrolled patients, 90% confidence interval [6%, 26%]",14%
same,Patients with PR at the 400 mg dose level,"advanced solid tumors [1]; out of the 3 enrolled, both ovarian cancer, dose-reduced to 300 mg",2 patients
same,Patients with PR at the MTD (300 mg),advanced solid tumors [1]; out of the 26 enrolled at the MTD,4 patients
same,Inhibition of PKMYT1,PKMYT1,does not substantially inhibit PKMYT1
same,Plasma concentrations day 5 versus day 1,[2],higher on day 5 compared to day 1
same,Increases in nuclear pY15-Cdk at C1D8,"Wee1 kinase [3]; 4 of 5 patients with low baseline pY15-Cdk (≤ 2.2% NAP), p < 0.0001",192%-1094%
same,Patients with tumor pY15-Cdk levels higher than baseline on C1D8 (pre-dose),Wee1 kinase [3]; of 8 patients with evaluable biopsy pairs (of 5 with low baseline),4 patients
same,"Reduction of nuclear pY15-Cdk, twice-daily arm, individual patients","Wee1 kinase [4]; 2-5 hours after dose 5, 2 of 2 patients",84% and 90%
same,"Wee1 kinase suppression (pY15-Cdk1/2 reduction), twice-daily arm",Wee1 kinase [4]; tumor biopsies 2-5 hours after the fifth dose,80-90%
same,"Overall response rate, twice-daily adavosertib","advanced solid tumors [5]; 25 enrolled patients, 90% confidence interval [1%, 23%]",8%
same,"PRs, twice-daily adavosertib",advanced solid tumors [5]; among 25 enrolled patients,2 patients
same,Target suppression (phospho-Cdk1 attenuation),phospho-Cdk1; adavosertib twice daily at 25 mg,not at 25 mg
same,Target suppression (phospho-Cdk1 attenuation),phospho-Cdk1; adavosertib twice daily at 200 mg or 225 mg,significant target suppression
same,"MTD, twice-daily regimen",[6],225 mg
same,concentration at 72 h,[7],> 5 nM
same,Nuclear pHH3 levels between baseline and C1D8,[8]; 8 patients,generally unchanged
same,Changes in tumor levels of nuclear RAD51,"[8]; 8 patients, baseline vs C1D8",None of the 8 patients evaluable for pharmacodynamic response showed changes
same,Levels of DNA repair markers (γH2AX and/or pNbs1) at C1D8,[8]; both patients with significantly decreased pY15-Cdk,significant increases
same,"pHH3 positivity at C1D8, patient 1010056","[8]; from 1.1% at baseline, best response PD, p < 0.0001",4.1 % cells positive
same,Preliminary overall response rate,[9],29%
same,"Alanine aminotransferase increased, Grade 1-2 (%)","human, in vivo",11 (26%) patients (%)
same,"Anemia, Grade 1-2 (%)","human, in vivo",20 (47%) patients (%)
same,"Anemia, Grade 3 (%)","human, in vivo",9 (21%) patients (%)
same,"Anemia, any-grade","human, in vivo",69%
same,"Anemia, ≥ grade 3","human, in vivo",21%
same,"Anorexia, Grade 1-2 (%)","human, in vivo",17 (40%) patients (%)
same,"Aspartate aminotransferase increased, Grade 1-2 (%)","human, in vivo",11 (26%) patients (%)
same,"Dehydration, Grade 1-2 (%)","human, in vivo",5 (12%) patients (%)
same,"Dehydration, Grade 3 (%)","human, in vivo",1 (2%) patients (%)
same,"Diarrhea, Grade 1-2 (%)","human, in vivo",25 (60%) patients (%)
same,"Diarrhea, Grade 3 (%)","human, in vivo",2 (5%) patients (%)
same,Dose-limiting toxicities (type),"human, in vivo",grade 4 hematological toxicity and grade 3 fatigue
same,"Fatigue, Grade 1-2 (%)","human, in vivo",19 (45%) patients (%)
same,"Fatigue, Grade 3 (%)","human, in vivo",3 (7%) patients (%)
same,"Febrile neutropenia, Grade 3 (%)","human, in vivo",1 (2%) patients (%)
same,"Gastrointestinal adverse events (nausea, vomiting, diarrhea) that were ≥ grade 3","human, in vivo",≤ 12%
same,"Hypoalbuminemia, Grade 1-2 (%)","human, in vivo",9 (21%) patients (%)
same,"Hypocalcemia, Grade 1-2 (%)","human, in vivo",3 (7%) patients (%)
same,"Hypocalcemia, Grade 3 (%)","human, in vivo",1 (2%) patients (%)
same,"Hypocalcemia, grade 3 incidence","human, in vivo",2%
same,"Hypokalemia, Grade 1-2 (%)","human, in vivo",5 (12%) patients (%)
same,"Hypokalemia, Grade 3 (%)","human, in vivo",1 (2%) patients (%)
same,"Hypokalemia, grade 3 incidence","human, in vivo",2%
same,"Hypomagnesemia, Grade 1-2 (%)","human, in vivo",7 (17%) patients (%)
same,"Hypomagnesemia, Grade 3 (%)","human, in vivo",1 (2%) patients (%)
same,"Hypomagnesemia, grade 3 incidence","human, in vivo",2%
same,"Hyponatremia, Grade 1-2 (%)","human, in vivo",8 (19%) patients (%)
same,"Hyponatremia, Grade 3 (%)","human, in vivo",1 (2%) patients (%)
same,"Hyponatremia, grade 3 incidence","human, in vivo",2%
same,"Hypophosphatemia, Grade 1-2 (%)","human, in vivo",10 (24%) patients (%)
same,"Hypophosphatemia, Grade 3 (%)","human, in vivo",6 (14%) patients (%)
same,"Hypophosphatemia, ≥ grade 3","human, in vivo",14%
same,"Leukopenia, Grade 1-2 (%)","human, in vivo",12 (29%) patients (%)
same,"Leukopenia, Grade 3 (%)","human, in vivo",5 (12%) patients (%)
same,"Leukopenia, Grade 4 (%)","human, in vivo",4 (10%) patients (%)
same,"Leukopenia, grade 4 events","human, in vivo",10%
same,"Leukopenia, ≥ grade 3","human, in vivo",21%
same,"Lymphopenia, Grade 1-2 (%)","human, in vivo",18 (43%) patients (%)
same,"Lymphopenia, Grade 3 (%)","human, in vivo",12 (29%) patients (%)
same,"Lymphopenia, any-grade","human, in vivo",71%
same,"Lymphopenia, ≥ grade 3","human, in vivo",29%
same,"Median duration until recovery, grade 3/4 leukopenia","human, in vivo",5 days
same,"Median duration until recovery, grade 3/4 lymphopenia","human, in vivo",18 days
same,"Median duration until recovery, grade 3/4 neutropenia","human, in vivo",5 days
same,"Nausea, Grade 1-2 (%)","human, in vivo",31 (74%) patients (%)
same,"Nausea, Grade 3 (%)","human, in vivo",3 (7%) patients (%)
same,"Nausea, any grade, patients","human, in vivo",81%
same,"Nausea, vomiting, or diarrhea, each, patients","human, in vivo",> 60%
same,"Neutropenia, Grade 1-2 (%)","human, in vivo",5 (12%) patients (%)
same,"Neutropenia, Grade 3 (%)","human, in vivo",4 (10%) patients (%)
same,"Neutropenia, Grade 4 (%)","human, in vivo",5 (12%) patients (%)
same,"Neutropenia, grade 4 events","human, in vivo",12%
same,"Thrombocytopenia, Grade 1-2 (%)","human, in vivo",13 (31%) patients (%)
same,"Thrombocytopenia, Grade 3 (%)","human, in vivo",5 (12%) patients (%)
same,"Thrombocytopenia, Grade 4 (%)","human, in vivo",1 (2%) patients (%)
same,"Thrombocytopenia, grade 4 events","human, in vivo",2%
same,"Vomiting, Grade 1-2 (%)","human, in vivo",24 (57%) patients (%)
same,"Vomiting, Grade 3 (%)","human, in vivo",5 (12%) patients (%)
same,DLTs at dose levels other than 400 mg QD,in vivo,No DLTs
same,Recommended phase 2 dose (RPh2D),once daily on days 1-5 and 8-12 in 21-day cycles,300 mg
same,"Upper respiratory infection, Grade 3 (%)","once-daily adavosertib, n = 42 patients",1 (2%) patients (%)

# Source: paper PMC8282703 (Clinical cancer research : an official journal of the …, 2021)
